ChEMBL document CHEMBL1208732, “Addressing PXR liabilities of phthalazine-based hedgehog/smoothened antagonists using novel pyridopyridazines” (Bioorg Med Chem Lett, 2010)

Legend:
[1] = molecular target: T1, Nuclear receptor subfamily 1 group I member 2 (Homo sapiens, UniProt O75469); assay: Activation of human PXR expressed in HepG2 cells assessed as luciferase activity at 2 uM by chemiluminescence assay relative to rifampin; assay type: cell-based; settings: hepg2, 2 µM
T1 sequence (O75469 whole entry): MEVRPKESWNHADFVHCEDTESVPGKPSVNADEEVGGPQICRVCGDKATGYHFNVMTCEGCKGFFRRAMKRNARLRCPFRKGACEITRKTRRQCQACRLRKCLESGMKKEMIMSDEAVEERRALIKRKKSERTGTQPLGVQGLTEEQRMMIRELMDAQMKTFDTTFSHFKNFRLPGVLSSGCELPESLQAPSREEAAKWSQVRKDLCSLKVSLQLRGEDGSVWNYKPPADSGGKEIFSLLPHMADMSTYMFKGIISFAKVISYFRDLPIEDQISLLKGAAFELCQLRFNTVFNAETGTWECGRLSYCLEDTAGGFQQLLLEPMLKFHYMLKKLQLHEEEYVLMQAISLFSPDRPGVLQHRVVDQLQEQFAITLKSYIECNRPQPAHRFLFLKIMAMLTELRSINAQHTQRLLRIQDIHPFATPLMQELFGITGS
How it was run: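 HepG2 cells transfected with a luciferase reporter construct driven by human PXR cDNA. Luciferase activity read by chemiluminescence and expressed as percent of the rifampin control.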

[2] = Metabolic stability in rat liver microsomes assessed as compound turn over after 30 mins; assay type: ADME, Microsome; settings: read-out: Activity
How it was run: (§1)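 Percent turnover of compound within 30 min in human or rat liver microsome homogenates.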

[3] = Clearance in rat at 0.5 mg/kg, iv; assay type: ADME, organism-based; set-up: dose 0.5 mg/kg, route intravenous; settings: in vivo
How it was run: (§2)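 Pharmacokinetics measured in rat or mouse, with intravenous dosing at 0.5 mg/kg and oral dosing at 2 mg/kg. Reported parameters are iv clearance, Vdss, oral AUC and %F.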

[4] = Volume of distribution at steady state in rat at 0.5 mg/kg, iv and 2 mg/kg, po; assay type: ADME, organism-based; settings: in vivo, read-out: Vdss; how it was run: as §2
[5] = Fraction unbound in mouse plasma by ultra centrifugation method; assay type: ADME, cell-free
[6] = AUC in rat at 2 mg/kg, po; assay type: ADME, organism-based; set-up: dose 2 mg/kg, route oral; settings: plasma; how it was run: as §2
[7] = Oral bioavailability in rat at 2 mg/kg; assay type: ADME, organism-based; settings: in vivo; how it was run: as §2
[8] = Metabolic stability in human liver microsomes assessed as compound turn over after 30 mins; assay type: ADME, Microsome; settings: read-out: Activity; how it was run: as §1
Protein smoothened [9] = molecular target: Protein smoothened (Homo sapiens, UniProt Q99835); assay: Antagonist activity at human Smo receptor in HEPM cells assessed as inhibition of Gli expression after 24 hrs by quantigene assay; assay type: functional, cell-based
How it was run: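 HEPM cells incubated with compound in MEM with 0.5% charcoal-dextran treated FBS and […] myristoylated mouse Shh protein. GLI expression measured 24 h after adding compound and Shh, using a Quantigene assay.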

Protein smoothened [10] = molecular target: Protein smoothened (Mus musculus, UniProt P56726); assay: Antagonist activity at mouse cloned Smo receptor expressed in NIH-3T3 cells co expressing Gli1 binding site after 15 hrs by luciferase reporter gene assay; assay type: cell-based, NIH3T3
How it was run: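 Stable NIH-3T3 clone carrying a luciferase reporter (pGL4.16) with five consensus Gli1 binding sites. Cells incubated 15 h with compound in Optimem with 0.5% charcoal-dextran treated FBS and […] myristoylated mouse Shh. Luciferase read with Bright-Glo on a luminometer. Threefold dilution series, run in quadruplicate.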

[11] = Volume of distribution at steady state in mouse at 0.5 mg/kg, iv and 2 mg/kg, po; assay type: ADME, organism-based; settings: in vivo, read-out: Vdss; how it was run: as §2
Mus musculus [12] = assay: Clearance in mouse at 0.5 mg/kg, iv; assay type: ADME, organism-based; set-up: dose 0.5 mg/kg, route intravenous; settings: in vivo; how it was run: as §2
Mus musculus [13] = assay: Oral bioavailability in mouse at 2 mg/kg; assay type: ADME, organism-based; settings: in vivo; how it was run: as §2
Mus musculus [14] = assay: Reduction of Gli1 expression in po dosed NOD-SCID mouse skin after 6 hrs by RT-PCR analysis; assay type: functional, organism-based
How it was run: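 Female NOD-Scid mice aged 5–8 weeks had one hind flank shaved, then regrown hair removed with wax strips 4 days later. After 5 days mice were dosed orally with compound or vehicle, and skin was harvested 6 h post-dose into RNALater. Tissue homogenized and RNA purified. Four mice per group, two samples per animal, analysed by Dunnett's method.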

Mus musculus [15] = assay: AUC in mouse at 2 mg/kg, po; assay type: ADME, organism-based, Plasma; set-up: dose 2 mg/kg, route oral; settings: in vivo; how it was run: as §2

Sequence of Protein smoothened (Homo sapiens, UniProt Q99835) (Q99835 whole entry): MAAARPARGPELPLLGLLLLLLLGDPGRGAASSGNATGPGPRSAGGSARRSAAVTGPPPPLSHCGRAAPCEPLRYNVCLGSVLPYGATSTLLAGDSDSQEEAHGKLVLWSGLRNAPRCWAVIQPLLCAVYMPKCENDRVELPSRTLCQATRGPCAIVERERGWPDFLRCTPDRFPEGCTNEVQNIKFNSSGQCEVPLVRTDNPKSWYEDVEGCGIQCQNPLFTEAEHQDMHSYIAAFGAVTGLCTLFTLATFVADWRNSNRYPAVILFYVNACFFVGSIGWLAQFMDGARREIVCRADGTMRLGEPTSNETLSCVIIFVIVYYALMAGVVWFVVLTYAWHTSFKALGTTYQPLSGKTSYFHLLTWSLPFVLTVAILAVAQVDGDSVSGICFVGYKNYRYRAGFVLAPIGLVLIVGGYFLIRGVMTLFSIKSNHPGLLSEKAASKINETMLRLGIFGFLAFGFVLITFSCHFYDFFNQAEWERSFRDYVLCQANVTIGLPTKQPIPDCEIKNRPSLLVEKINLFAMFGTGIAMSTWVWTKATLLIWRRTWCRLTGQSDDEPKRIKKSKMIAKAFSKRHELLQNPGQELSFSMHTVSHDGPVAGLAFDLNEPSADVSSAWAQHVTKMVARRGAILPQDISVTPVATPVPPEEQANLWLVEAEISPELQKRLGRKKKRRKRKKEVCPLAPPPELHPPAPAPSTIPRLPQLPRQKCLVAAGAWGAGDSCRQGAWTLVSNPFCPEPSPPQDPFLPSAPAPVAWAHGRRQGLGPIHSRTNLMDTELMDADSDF
Sequence of Protein smoothened (Mus musculus, UniProt P56726) (P56726 whole entry): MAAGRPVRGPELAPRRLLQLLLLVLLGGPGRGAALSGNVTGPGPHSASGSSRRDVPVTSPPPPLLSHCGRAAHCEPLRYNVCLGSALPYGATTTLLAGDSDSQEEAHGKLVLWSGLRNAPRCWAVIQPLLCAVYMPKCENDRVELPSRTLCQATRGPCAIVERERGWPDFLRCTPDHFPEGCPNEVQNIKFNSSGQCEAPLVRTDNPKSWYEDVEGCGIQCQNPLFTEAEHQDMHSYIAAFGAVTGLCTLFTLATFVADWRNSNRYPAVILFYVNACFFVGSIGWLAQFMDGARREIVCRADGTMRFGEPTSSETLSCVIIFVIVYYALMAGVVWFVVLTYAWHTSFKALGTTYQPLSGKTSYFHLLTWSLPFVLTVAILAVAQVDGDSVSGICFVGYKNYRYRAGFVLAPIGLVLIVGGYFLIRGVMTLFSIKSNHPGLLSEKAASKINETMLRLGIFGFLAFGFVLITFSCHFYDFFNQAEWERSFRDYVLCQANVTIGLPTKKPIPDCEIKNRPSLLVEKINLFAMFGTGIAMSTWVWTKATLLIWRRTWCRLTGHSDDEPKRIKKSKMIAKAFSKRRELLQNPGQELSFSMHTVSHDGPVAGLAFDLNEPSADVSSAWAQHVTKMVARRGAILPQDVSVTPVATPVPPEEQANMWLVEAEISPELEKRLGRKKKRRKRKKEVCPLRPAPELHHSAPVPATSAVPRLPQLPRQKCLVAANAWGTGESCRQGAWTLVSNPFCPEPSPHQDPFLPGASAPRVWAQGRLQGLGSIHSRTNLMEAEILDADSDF

Activity [1] | metabolised at 0.5 h [2] | metabolised at 0.5 h [8] | IC50 (Protein smoothened [9]) | SMILES | other results
12% | 39% |  |  | O=C(c1ccccc1)N1CCN(c2nnc(-c3ccccc3)c3ccccc23)CC1 | 
3% | 15% |  |  | C[C@@H]1CN(C(=O)c2ccccc2)CCN1c1nnc(-c2ccc(CO)cc2)c2ccccc12 | clearance [3]: 95 mL/min/kg; Vd [4]: 1.8 L/kg
17% |  |  |  | C[C@@H]1CN(C(=O)c2ccccc2)CCN1c1nnc(-c2ccc(N(C)C)cc2)c2ccccc12 | 
81% |  |  |  | C[C@@H]1CN(C(=O)c2ccccc2)CCN1c1nnc(-c2ccc(C(F)(F)F)cc2)c2ccccc12 | fraction unbound [5]: 0.06; AUC [6]: 1200 ng·h/mL
30% | 12% |  |  | C[C@@H]1CN(C(=O)c2ccccc2)CCN1c1nnc(-c2ccccc2)c2ccccc12 | clearance [3]: 4.67 mL/min/kg; Vd [4]: 1.7 L/kg; AUC [6]: 1800 ng·h/mL; bioavailability [7]: 15%
48% | 13% |  |  | O=C(c1ccccc1)N1CCN(c2nnc(-c3ccc(Cl)c(Cl)c3)c3ccccc23)CC1 | 
32% | < 10% | < 10% |  | C[C@H]1CN(C(=O)c2ccccc2)CCN1c1nnc(-c2ccccc2)c2ccccc12 | 
61% | 21% | < 10% | 12 nM | C[C@H]1CN(C(=O)c2ccccc2)CCN1c1nnc(-c2ccc(F)cc2)c2ccccc12 | 
5.9% | < 10% | < 10% | 19 nM | C[C@@H]1CN(C(=O)c2ccccc2)CCN1c1nnc(-c2ccc(C(N)=O)cc2)c2ccccc12 | 
6.6% | 28% | 19% | 21 nM | C[C@@H]1CN(C(=O)c2ccccc2)CCN1c1nnc(-c2ccc(N3CCOCC3)cc2)c2ccccc12 | 
2.7% | < 10% | < 10% | > 1000 nM | C[C@@H]1CN(C(=O)c2ccccc2)CCN1c1nnc(-c2ccc(C(=O)O)cc2)c2ccccc12 | 
6.1% | > 95% | > 95% | 3.3 nM | CC(=O)Oc1ccc(-c2nnc(N3CCN(C(=O)c4ccccc4)C[C@H]3C)c3ccccc23)cc1 | 
2.7% | 10% | 10% | 4.8 nM | C[C@@H]1CN(C(=O)c2ccccc2)CCN1c1nnc(-c2ccc(CC(N)=O)cc2)c2ccccc12 | clearance [3]: 18.3 mL/min/kg; Vd [4]: 1.4 L/kg; AUC [6]: 460 ng·h/mL; bioavailability [7]: 22%
25% | 36% | 11% | 25 nM | C[C@@H]1CN(C(=O)c2ccccc2)CCN1c1nnc(-c2ccncc2)c2ccccc12 | 
23% | 16% | 19% | 79 nM | C[C@@H]1CN(C(=O)c2ccccc2)CCN1c1nnc(-c2cccnc2)c2ccccc12 | 
16% | 17% | 12% | 57 nM | C[C@@H]1CN(C(=O)c2ccccc2)CCN1c1nnc(-c2ccccn2)c2ccccc12 | 
12% | 63% | 54% | 8.7 nM | C[C@@H]1CN(C(=O)c2ccccc2)CCN1c1nnc(-n2cccc2)c2ccccc12 | 
74% | 72% | 55% | 8 nM | C[C@@H]1CN(C(=O)c2ccccc2)CCN1c1nnc(-n2ccc3ccccc32)c2ccccc12 | 
7.8% | 22% | < 10% | > 1000 nM | C[C@@H]1CN(C(=O)c2ccccc2)CCN1c1nnc(-c2ncco2)c2ccccc12 | 
3.7% | 16% | < 10% | > 1000 nM | C[C@@H]1CN(C(=O)c2ccccc2)CCN1c1nnc(-n2ccnc2)c2ccccc12 | 
7.1% | < 10% | < 10% | > 1000 nM | C[C@@H]1CN(C(=O)c2ccccc2)CCN1c1nnc(-c2cncnc2)c2ccccc12 | 
4.1% |  | 13% | 66 nM | C[C@@H]1CN(C(=O)c2ccccc2)CCN1c1nnc(-c2ccccc2)c2ncccc12 | 
5.7% |  | 56% | 16 nM | C[C@@H]1CN(C(=O)c2ccccc2)CCN1c1nnc(-c2ccccc2)c2cccnc12 | 
7.5% |  | 30% | 12 nM | C[C@@H]1CN(C(=O)c2ccccc2)CCN1c1nnc(-c2ccccc2)c2cnccc12 | 
4.9% |  | 13% | 5.8 nM | C[C@@H]1CN(C(=O)c2ccccc2)CCN1c1nnc(-c2ccccc2)c2ccncc12 | clearance [3]: 7.5 mL/min/kg; Vd [4]: 1.4 L/kg; AUC [6]: 1600 ng·h/mL; bioavailability [7]: 35%; IC50 (Protein smoothened [10]): 3 nM
9% | < 10% | 10% | 1 nM | C[C@@H]1CN(C(=O)c2ccccc2)CCN1c1nnc(-c2ccc(C(F)(F)F)cc2)c2ccncc12 | Vd [11]: 2 L/kg; CL (Mus musculus [12]): 0.64 L/h/kg; fraction unbound [5]: 0.035; clearance [3]: 7.67 mL/min/kg; Vd [4]: 3.5 L/kg; F (Mus musculus [13]): 46%; EC50 (Mus musculus [14]): 460 nM; AUC (Mus musculus [15]): 3.5 µg·h/mL; AUC [6]: 3300 ng·h/mL; bioavailability [7]: 73%; IC50 (Protein smoothened [10]): 0.7 nM
